Results reported in ChEMBL document CHEMBL1121745, “New dimeric analogues of ethidium; synthesis, interaction with DNA, and antitumor activity” (J Med Chem, 1981).
Blank lines part the entries; values can stand above or below the molecule they belong to.

Assays:
B16 [1] = test: Antitumor activity in mice against melanoma B16 cells at 0.04 uM/kg; type: functional, Mus musculus
In short: (§1)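 Mouse survival assay run under NCI protocols. Activity is expressed as T/C: average survival time of treated mice over untreated mice × 100. Values are usually the average of two tests. Toxicity is evaluated on day 5. A T/C above 120 is taken as activity.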

P388 [2] = test: Antitumor activity in mice against leukemia P388 cells at 0.05 umol/kg was expressed as ratio of average survival time; type: functional, Mus musculus
In short: (§2)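 Mice bearing P388 leukemia were tested under NCI protocols, with doses given in µmol/kg. Toxicity was evaluated on day 5. Efficacy is reported as T/C, the mean survival time of treated mice divided by that of untreated controls, ×100. Values are usually the average of two tests. A T/C above 120 was taken as activity.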

B16 [3] = test: Antitumor activity in mice against melanoma B16 cells at 0.04 uM/kg was expressed as ratio of average survival time; type: functional, Mus musculus
L1210 [4] = test: Inhibition of incorporation of tritiated thymidine in the DNA of actively growing L1210 cells; type: functional, cell-based; details: Mus musculus
In short: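 Actively growing L1210 cells are exposed to the drug, dissolved first in Me₂SO (final Me₂SO 1%). Incorporation of tritiated thymidine into DNA or tritiated uridine into RNA is measured. IC₅₀ is the concentration giving 50% reduction in incorporation.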

P388 [5] = test: Antitumor activity in mice against leukemia P388 cells at 0.11 umol/kg was expressed as ratio of average survival time; type: functional, Mus musculus; in short: as §2
P388 [6] = test: Antitumor activity in mice against leukemia P388 cells at 0.22 umol/kg; type: functional, Mus musculus; in short: as §1
B16 [7] = test: Antitumor activity in mice against melanoma B16 cells at 0.17 umol/kg was expressed as ratio of average survival time; type: functional, Mus musculus
P388 [8] = test: Antitumor activity in mice against leukemia P388 cells at 0.22 umol/kg was expressed as ratio of average survival time; type: functional, Mus musculus; in short: as §2
B16 [9] = test: Antitumor activity in mice against melanoma B16 cells at 0.16 uM/kg was expressed as ratio of average survival time; type: functional, Mus musculus
B16 [10] = test: Antitumor activity in mice against melanoma B16 cells at 0.09 uM/kg; type: functional, Mus musculus; in short: as §1
B16 [11] = test: Antitumor activity in mice against melanoma B16 cells at 0.09 uM/kg was expressed as ratio of average survival time; type: functional, Mus musculus
P388 [12] = test: Antitumor activity in mice against leukemia P388 cells at 0.11 umol/kg; type: functional, Mus musculus; in short: as §1
P388 [13] = test: Antitumor activity in mice against leukemia P388 cells at 0.05 umol/kg; type: functional, Mus musculus; in short: as §1
L1210 [14] = test: Inhibition of incorporation of tritiated uridine in the RNA of actively growing L1210 cells; details: Mus musculus
P388 [15] = test: Antitumor activity in mice against leukemia P388 cells at 1.4 uM/kg was expressed as ratio of average survival time; type: functional, Mus musculus
P388 [16] = test: Antitumor activity in mice against leukemia P388 cells at 17.9 uM/kg; type: functional, Mus musculus; in short: as §2
P388 [17] = test: Antitumor activity in mice against leukemia P388 cells at 17.9 survival time; type: functional, Mus musculus; in short: as §2
B16 [18] = test: Antitumor activity in mice against melanoma B16 cells at 17.1 uM/kg was expressed as ratio of average survival time; type: functional, Mus musculus
P388 [19] = test: Antitumor activity in mice against leukemia P388 cells at 4.5 umol/kg; type: functional, Mus musculus; in short: as §2
P388 [20] = test: Antitumor activity in mice against leukemia P388 cells at 4.5 umol/kg was expressed as ratio of average survival time; type: functional, Mus musculus; in short: as §2
B16 [21] = test: Antitumor activity in mice against melanoma B16 cells at 34.2 uM/kg was expressed as ratio of average survival time; type: functional, Mus musculus
P388 [22] = test: Antitumor activity in mice against leukemia P388 cells at 8.9 uM/kg; type: functional, Mus musculus; in short: as §2
P388 [23] = test: Antitumor activity in mice against leukemia P388 cells at 8.9 uM/kg was expressed as ratio of average survival time; type: functional, Mus musculus; in short: as §2
B16 [24] = test: Antitumor activity in mice against melanoma B16 cells at 8.6 uM/kg was expressed as ratio of average survival time; type: functional, Mus musculus
P388 [25] = test: Antitumor activity in mice against leukemia P388 cells at 1.3 uM/kg was expressed as ratio of average survival time; type: functional, Mus musculus
P388 [26] = test: Antitumor activity in mice against leukemia P388 cells at 0.86 survival time; type: functional, Mus musculus; in short: as §2
P388 [27] = test: Antitumor activity in mice against leukemia P388 cells at 0.21 survival time; type: functional, Mus musculus; in short: as §2
P388 [28] = test: Antitumor activity in mice against leukemia P388 cells at 1.7 umol/kg; type: functional, Mus musculus; in short: as §1
P388 [29] = test: Antitumor activity in mice against leukemia P388 cells at 0.43 survival time; type: functional, Mus musculus; in short: as §2
P388 [30] = test: Antitumor activity in mice against leukemia P388 cells at 0.86 uM/kg; type: functional, Mus musculus; in short: as §1
P388 [31] = test: Antitumor activity in mice against leukemia P388 cells at 1.7 umol/kg was expressed as ratio of average survival time; type: functional, Mus musculus; in short: as §2
P388 [32] = test: Antitumor activity in mice against leukemia P388 cells at 0.85 uM/kg; type: functional, Mus musculus; in short: as §1
P388 [33] = test: Antitumor activity in mice against leukemia P388 cells at 0.43 uM/kg; type: functional, Mus musculus; in short: as §1
P388 [34] = test: Antitumor activity in mice against leukemia P388 cells at 3.4 uM/kg; type: functional, Mus musculus; in short: as §1
P388 [35] = test: Antitumor activity in mice against leukemia P388 cells at 1.7 uM/kg was expressed as ratio of average survival time; type: functional, Mus musculus; in short: as §2
B16 [36] = test: Antitumor activity in mice against melanoma B16 cells at 0.55 uM/kg was expressed as ratio of average survival time; type: functional, Mus musculus
B16 [37] = test: Antitumor activity in mice against melanoma B16 cells at 0.55 uM/kg; type: functional, Mus musculus; in short: as §1
P388 [38] = test: Antitumor activity in mice against leukemia P388 cells at 3.4 uM/kg was expressed as ratio average survival time; type: functional, Mus musculus; in short: as §2
B16 [39] = test: Antitumor activity in mice against melanoma B16 cells at 1.1 uM/kg; type: functional, Mus musculus; in short: as §1
B16 [40] = test: Antitumor activity in mice against melanoma B16 cells at 2.2 uM/kg; type: functional, Mus musculus; in short: as §1
P388 [41] = test: Antitumor activity in mice against leukemia P388 cells at 1.7 uM/kg; type: functional, Mus musculus; in short: as §1
B16 [42] = test: Antitumor activity in mice against melanoma B16 cells at 2.2 uM/kg was expressed as ratio of average survival time; type: functional, Mus musculus
B16 [43] = test: Antitumor activity in mice against melanoma B16 cells at 1.1 uM/kg was expressed as ratio of average survival time; type: functional, Mus musculus
P388 [44] = test: Antitumor activity in mice against leukemia P388 cells at 0.85 uM/kg was expressed as ratio of average survival time; type: functional, Mus musculus; in short: as §2

Compound: C[n+]1c(-c2cccc(OCCCCCCCOc3cccc(-c4c5cc(N)ccc5c5ccc(N)cc5[n+]4C)c3)c2)c2cc(N)ccc2c2ccc(N)cc21.[Br-].[Br-]
T/C (B16 [1]): 116 | T/C (P388 [2]): 120% | T/C (B16 [3]): 116% | IC50 (L1210 [4]): 12 µM | T/C (P388 [5]): 126% | T/C (P388 [6]): 40 | T/C (B16 [7]): 138% | T/C (P388 [8]): 120% | T/C (B16 [9]): 134% | T/C (B16 [10]): 136 | T/C (B16 [11]): 136% | T/C (P388 [12]): 13 | T/C (P388 [13]): 5 | IC50 (L1210 [14]): 0.6 µM

Compound: COc1cccc2c1C(=O)c1c(O)c3c(c(O)c1C2=O)C[C@@](O)(C(C)=O)C[C@@H]3O[C@H]1C[C@H](N)[C@H](O)[C@H](C)O1 [DAUNORUBICIN]
T/C (P388 [15]): 160

IC50 (L1210 [4]): 25 µM | IC50 (L1210 [14]): 10 µM
Compound: COc1cccc(-c2c3cc(N)ccc3c3ccc(N)cc3[n+]2C)c1

Compound: CC[n+]1c(-c2ccccc2)c2cc(N)ccc2c2ccc(N)cc21.[Cl-]
T/C (P388 [16]): 24 | T/C (P388 [17]): 149% | IC50 (L1210 [4]): 31 µM | T/C (B16 [18]): 112% | T/C (P388 [19]): 10 | T/C (P388 [20]): 135% | T/C (B16 [21]): 135% | T/C (P388 [22]): 18 | T/C (P388 [23]): 150% | IC50 (L1210 [14]): 11 µM | T/C (B16 [24]): 108%

Compound: COc1cccc2c1C(=O)c1c(O)c3c(c(O)c1C2=O)C[C@@](O)(C(=O)CO)C[C@@H]3O[C@H]1C[C@H](N)[C@H](O)[C@H](C)O1 [DOXORUBICIN]
T/C (P388 [25]): 197

Compound: C[n+]1c(-c2cccc(OCCCCCCCCCCOc3cccc(-c4c5cc(N)ccc5c5ccc(N)cc5[n+]4C)c3)c2)c2cc(N)ccc2c2ccc(N)cc21.[Cl-].[Cl-]
T/C (P388 [26]): 160% | IC50 (L1210 [4]): 1.7 µM | T/C (P388 [27]): 141% | T/C (P388 [28]): 33 | T/C (P388 [29]): 156% | T/C (P388 [30]): 15 | T/C (P388 [31]): 158% | IC50 (L1210 [14]): 0.3 µM

Compound: C[n+]1c(-c2cccc(OCCOCCOc3cccc(-c4c5cc(N)ccc5c5ccc(N)cc5[n+]4C)c3)c2)c2cc(N)ccc2c2ccc(N)cc21.[Br-].[Br-]
T/C (P388 [32]): 37 | T/C (P388 [33]): 20 | T/C (P388 [34]): 39 | T/C (P388 [35]): 156% | IC50 (L1210 [4]): 187 µM | T/C (B16 [36]): 109% | T/C (B16 [37]): 109 | T/C (P388 [38]): 152% | T/C (P388 [29]): 124% | T/C (B16 [39]): 127 | T/C (B16 [40]): 142 | T/C (P388 [41]): 28 | T/C (B16 [42]): 142% | T/C (B16 [43]): 127% | T/C (P388 [44]): 132% | IC50 (L1210 [14]): 16 µM
